# Apaf-1 act: activates human Apaf-1 apoptosome. Apaf-1 apoptosome caspase-3 activation, DEVD-Rh110 fluorescence; hits give low values. activity change, negative = activation, % at 20 µM. actives 0.31% (n = 330,000). AID 489031;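 active = activity change at or below -40% at 20 µM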
# Target sequence (O14727 whole entry, looked up): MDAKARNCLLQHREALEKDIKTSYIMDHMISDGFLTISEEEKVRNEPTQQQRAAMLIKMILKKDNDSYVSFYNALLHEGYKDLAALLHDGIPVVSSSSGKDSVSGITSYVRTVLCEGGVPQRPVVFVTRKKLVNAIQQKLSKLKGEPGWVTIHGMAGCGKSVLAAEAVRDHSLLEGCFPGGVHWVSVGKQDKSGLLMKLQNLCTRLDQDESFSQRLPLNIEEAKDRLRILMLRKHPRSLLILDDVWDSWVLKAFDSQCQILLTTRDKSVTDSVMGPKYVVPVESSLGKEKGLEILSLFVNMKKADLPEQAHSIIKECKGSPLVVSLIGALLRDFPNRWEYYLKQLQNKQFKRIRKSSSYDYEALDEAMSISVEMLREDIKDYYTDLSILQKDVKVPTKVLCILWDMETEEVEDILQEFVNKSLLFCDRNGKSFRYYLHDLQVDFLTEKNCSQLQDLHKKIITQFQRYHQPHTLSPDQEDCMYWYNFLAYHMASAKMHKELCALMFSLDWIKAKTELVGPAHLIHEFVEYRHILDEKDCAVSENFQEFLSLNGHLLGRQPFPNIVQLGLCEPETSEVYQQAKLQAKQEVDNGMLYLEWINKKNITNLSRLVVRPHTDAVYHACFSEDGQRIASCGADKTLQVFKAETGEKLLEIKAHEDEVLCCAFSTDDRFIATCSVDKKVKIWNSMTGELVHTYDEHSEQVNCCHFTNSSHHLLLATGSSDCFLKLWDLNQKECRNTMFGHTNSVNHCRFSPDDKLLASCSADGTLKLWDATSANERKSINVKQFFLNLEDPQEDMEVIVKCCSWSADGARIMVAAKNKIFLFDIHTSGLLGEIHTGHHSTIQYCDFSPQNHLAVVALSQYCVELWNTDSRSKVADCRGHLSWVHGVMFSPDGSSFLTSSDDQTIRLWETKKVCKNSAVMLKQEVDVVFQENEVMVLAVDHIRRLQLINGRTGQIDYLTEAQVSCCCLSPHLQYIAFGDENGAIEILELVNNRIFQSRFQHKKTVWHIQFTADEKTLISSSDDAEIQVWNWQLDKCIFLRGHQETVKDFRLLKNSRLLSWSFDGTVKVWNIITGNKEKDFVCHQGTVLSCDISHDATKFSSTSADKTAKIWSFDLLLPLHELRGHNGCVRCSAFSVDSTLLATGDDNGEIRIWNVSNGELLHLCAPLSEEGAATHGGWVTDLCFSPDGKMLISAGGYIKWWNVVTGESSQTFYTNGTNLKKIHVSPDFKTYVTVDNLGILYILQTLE
#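 Material: reconstituted apoptosome of Apaf-1, cytochrome c, caspase-9, procaspase-3; times: 30 min preincubation, 50 min reaction, room temperature; measured by: fluorescence, 540 nm emission, 480 nm excitation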
# Rh110 act interf: interferes with Rh110 fluorescence, flagging false Apaf-1 activators | shares compounds with Apaf-1 act | 980 tested, under 10 active | Rh110 fluorescence interference, quenched caspase reaction, Ex480/Em540 | fluorescence interference (activity change), % at 20 µM, hits read low | AID 504616;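 active = mean activity change at or below -40% when tested at 20 µM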
# Apaf-1 act conf: confirmation of human Apaf-1 activators; reconstituted apoptosome caspase-3 activity, DEVD-Rh110 fluorescence; hits give low values; shares compounds with Apaf-1 act; activity change, negative = activation, % at 20 µM; actives 5% (n = 980);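 active = mean activity change at or below -40%, meaning activation of 40% or more, at 20 µM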
# Fluor interf act: shows fluorescence interference in the Apaf-1 activator assay format; shares compounds with Apaf-1 act; fluorescence interference counterscreen; EC50, µM; 55 tested, under 10 active; AID 588592; call rule not given here
# * = called active by the depositor. A selection follows.
SMILES,Apaf-1 act,others
COC(=O)c1ccccc1NC1=C/C(=N\S(=O)(=O)c2ccc(C(=O)O)cc2)c2ccccc2C1=O,95,
COC(=O)c1ccccc1-c1ccc(/C=C2\C(=O)N(c3ccccc3)N=C2c2ccccc2)o1,62,Fluor interf act=>100
C=C(C)C(=O)Nc1cccc(C2=NOC3(C2)C[C@@H](C(N)=O)N(C(=O)c2ccc(OC)cc2)C3)c1 (stereo partly drawn),-340*,
Cc1ccc(C)c(NC(=S)NC(NC(=O)OCc2ccccc2)C(Cl)(Cl)Cl)c1 (stereo not drawn),-41*,Rh110 act interf=5;Apaf-1 act conf=14
C#CCOCCOCCOCCNc1nc(N2CCN(C(=O)[C@H](Cc3cc4ccccc4[nH]3)n3cc([C@@H](N)C(C)CC)nn3)CC2)nc(N2CCN(C(=O)[C@H](Cc3cc4ccccc4[nH]3)n3cc([C@@H](N)Cc4ccc(O)cc4)nn3)CC2)n1 (stereo partly drawn),60,
Nc1ccc(C(=O)O)c(O)c1,-8,
CCCN(CC(=O)Nc1ccccc1C)C(=O)C1CC(=O)N(c2ccccc2C(C)CC)C1 (stereo not drawn),48,
CC(=C/c1ccco1)/C=N/NC(=O)CSc1nnc(SCc2ccc(C)cc2)s1,-90*,Rh110 act interf=6;Apaf-1 act conf=34
CN(C)CCCNc1cc(C(C)(C)C)nc2c(-c3ccc(Cl)cc3)cnn12,58,
COC(=O)c1c(NC(=O)c2ccc(OC(C)C)cc2)sc2c1CC(C)(C)NC2(C)C,53,
c1ccc(-c2sc3ccccc3c2-c2ccc(OCCN3CCCC3)cc2)cc1,78,
COC1=C(Nc2ccccc2)C(=O)c2ccccc2C1=O,61,
Cc1ccc(S(=O)(=O)CCC(=O)NCc2ccccc2)cc1,-64*,Rh110 act interf=4;Apaf-1 act conf=8
N#Cc1c(N)n(CCNC(=O)c2ccc(Cl)cc2)c2nc3ccccc3nc12,67,
O=C(CCC1CCCCC1)NCCN1C2=NC[C@@H](Cc3ccccc3)N2C[C@H]1Cc1ccc(O)cc1,45,
CCOc1cc(/C=C/C(=O)Nc2ccc(C(=O)NCCN(CC)CC)cc2)ccc1OCC(C)C,47,Fluor interf act=>100
Cc1sc2ncn(CC(=O)NCCCC(=O)N3CCN(c4ccccc4)CC3)c(=O)c2c1C,-313*,Rh110 act interf=2;Apaf-1 act conf=8
CCN(CC)C(=O)[C@H]1CC(CC(=O)NCCCN(C)C)C(=O)N2CCc3c([nH]c4ccccc34)[C@]12C (stereo partly drawn),44,
CCN(CCO)c1ccc(NC(=S)Nc2cccc(S(=O)(=O)N(C)C)c2)cc1,43,
CCOc1c(O)ccc(/C=C2\SC(=S)NC2=O)c1[N+](=O)[O-],56,
Cc1cc(/C=N/n2cnnc2)c(C)n1-c1ccc(OCc2ccc(Cl)cc2Cl)cc1,46,
NCCc1cnc[nH]1,3,
CCCCCCC(=O)Nc1nc(C)c(-c2csc(Nc3cc(OC)ccc3OC)n2)s1,49,
CCCOc1cc2c(C#N)c(N3CCCC3)nc(N)c2c(N)n1,98,
C[C@]12CC[C@@H]3c4ccc(OS(=O)(=O)O)cc4CC[C@H]3[C@@H]1CCC2=O,6,
SMILES,Apaf-1 act,others
CC1=NN(c2ccc(S(=O)(=O)O)cc2C)C(=O)C1,51,
c1cc2c3c(cccc3c1)C(N1CCCCC1)=N2,91,
Nc1ccc(Br)c2cccnc12,85,
CCc1nnc(NC(=O)c2ccc(S(=O)(=O)N3CCCCC3)cc2)s1,55,
O=C(Nc1ccc2c(c1)OCO2)C1CCCCN1S(=O)(=O)c1ccccc1 (stereo not drawn),-95*,Rh110 act interf=16;Apaf-1 act conf=18
CCc1ccc(OCCNc2cc(N3CCNC(C)C3)ccc2[N+](=O)[O-])cc1 (stereo not drawn),75,
Cc1ccc(C(=O)N/C(=C\c2ccc(-c3ccccc3[N+](=O)[O-])o2)C(=O)NCCCN(C)C)cc1,56,
C[C@H](NC(=O)c1ccc(C(C)(C)C)cc1)C(=O)N1CCN(C/C=C/c2ccccc2)CC1,43,
COC(=O)Cn1cnc2c(cnn2-c2ccccc2)c1=O,-197*,Rh110 act interf=1;Apaf-1 act conf=7
Cn1c(Cc2ccccc2)n[nH]c1=S,42,
N#Cc1cccc(S(=O)(=O)N2CCN(c3ccnc4cc(Cl)ccc34)CC2)c1,-135*,Rh110 act interf=3;Apaf-1 act conf=9
CC1(C(=O)Nc2cccc3ccccc23)CC1(Br)Br (stereo not drawn),56,
Cc1ccc(SCc2cc(-c3ccc(Cl)cc3)no2)cc1,78,
Cc1cc(C)n2nc(SC(C)C(=O)N(C)c3ccccc3)nc2n1 (stereo not drawn),-54*,Rh110 act interf=1;Apaf-1 act conf=10

# From PubChem BioAssay
